Results taken from ChEMBL document CHEMBL4359883, “4(1H)-quinolone derivatives overcome acquired resistance to anti-microtubule agents by targeting the colchicine site of β-tubulin” (Eur J Med Chem, 2019).
One block for each molecule: values may come before it. Active and inactive are the calls of the source. The calls are words filed in the database; no cut-off is given here.

What was measured:
NCI-H1975 = test: Antiproliferative activity against human NCI-H1975 cells assessed as reduction in cell viability after 72 hrs by MTS assay; type: functional, cell-based; conditions: NCI-H1975, 72 h
Summary of the method: (§1)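 Cells plated at 2000/well, cultured overnight, then exposed to a range of compound concentrations for 72 h. MTS reagent added for 1–4 h at 37 °C and absorbance read at 490 nm. Cultured in RPMI 1640 or DMEM with 10% heat-inactivated FBS under 5% CO2. Data are the mean of three determinations.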

[1] = Antiproliferative activity against human CCRF-CEM/VBL cells assessed as reduction in cell viability after 72 hrs by MTS assay; type: functional, cell-based; summary of the method: as §1
[2] = Antiproliferative activity against human KBtax cells assessed as reduction in cell viability after 72 hrs by MTS assay; type: functional, cell-based; summary of the method: as §1
[3] = Selectivity index, ratio of IC50 for human CCRF-CEM/VBL cells to IC50 for human CCRF-CEM cells; type: functional
KB = test: Antiproliferative activity against human KB cells assessed as reduction in cell viability after 72 hrs by MTS assay; type: functional, cell-based; summary of the method: as §1
CCRF-CEM = test: Antiproliferative activity against human CCRF-CEM cells assessed as reduction in cell viability after 72 hrs by MTS assay; type: functional, cell-based; summary of the method: as §1
[4] = Selectivity index, ratio of IC50 for human KB/VCR cells to IC50 for human KB cells; type: functional
[5] = Selectivity index, ratio of IC50 for human KBtax cells to IC50 for human KB cells; type: functional
[6] = Antiproliferative activity against human KB/VCR cells assessed as reduction in cell viability after 72 hrs by MTS assay; type: functional, cell-based; summary of the method: as §1
[7] = molecular target: T1, Tubulin alpha (Homo sapiens) (UniProt P0DPH7+P68366+Q71U36+P68363+Q9BQE3+Q6PEY2+A6NHL2+Q9NY65); test: Induction of microtubule depolymerization in human NCI-H1975 cells assessed as increase in alpha tubulin soluble form by immunoblot analysis; type: cell-based
Summary of the method: (§2)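 Lysate spun at 16,000 rpm for 15 min at room temperature. Soluble (monomer) and particulate (polymer) fractions immunoblotted for α-tubulin.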

Tubulin (Sus scrofa) = Tubulin (Sus scrofa) (UniProt P02554+P02550); test: Inhibition of porcine tubulin at 5 uM in presence of GTP measured every minute for 1 hr by microplate reader analysis; type: protein assay
Sequence of Tubulin (Sus scrofa) (P02550 whole entry, looked up, the tested form may be a part): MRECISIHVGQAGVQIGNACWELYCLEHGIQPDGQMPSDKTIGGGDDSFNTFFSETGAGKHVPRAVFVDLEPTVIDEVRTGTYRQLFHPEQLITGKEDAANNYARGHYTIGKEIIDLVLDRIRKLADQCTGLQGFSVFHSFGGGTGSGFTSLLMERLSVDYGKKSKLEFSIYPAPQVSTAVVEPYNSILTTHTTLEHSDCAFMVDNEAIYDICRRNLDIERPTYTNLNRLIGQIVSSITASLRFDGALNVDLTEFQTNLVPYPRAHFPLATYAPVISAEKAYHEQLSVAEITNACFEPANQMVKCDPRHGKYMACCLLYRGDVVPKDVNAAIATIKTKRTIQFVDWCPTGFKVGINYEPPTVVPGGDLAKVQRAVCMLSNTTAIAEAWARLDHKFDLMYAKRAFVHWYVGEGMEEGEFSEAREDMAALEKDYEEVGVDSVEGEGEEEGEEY
Sequence of Tubulin (Sus scrofa) (P02554 whole entry, looked up, the tested form may be a part): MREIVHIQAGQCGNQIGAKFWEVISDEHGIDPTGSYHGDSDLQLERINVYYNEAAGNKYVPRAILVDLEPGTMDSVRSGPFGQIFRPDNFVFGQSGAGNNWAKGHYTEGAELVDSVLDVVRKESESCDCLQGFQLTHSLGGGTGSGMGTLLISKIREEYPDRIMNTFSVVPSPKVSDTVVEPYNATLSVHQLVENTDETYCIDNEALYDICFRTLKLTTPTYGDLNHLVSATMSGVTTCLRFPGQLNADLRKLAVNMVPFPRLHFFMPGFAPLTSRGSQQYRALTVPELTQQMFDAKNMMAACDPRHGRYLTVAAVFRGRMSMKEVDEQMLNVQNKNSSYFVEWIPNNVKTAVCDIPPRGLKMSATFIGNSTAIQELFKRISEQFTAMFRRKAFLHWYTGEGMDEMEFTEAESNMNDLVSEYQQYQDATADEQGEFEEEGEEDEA

Tubulin (Homo sapiens) [8] = molecular target: T2, Tubulin (Homo sapiens) (UniProt P68371+Q9H4B7+P0DPH7+P68366+Q13509+Q71U36+P04350+Q3ZCM7+P07437+P68363+Q9BQE3+Q6PEY2+Q13885+Q9BVA1+Q9BUF5); test: Binding affinity to tubulin (unknown origin) assessed as increase in Beta-col fragment production at 100 uM after 30 mins by coomassie brilliant blue staining based trypsin proteolysis assay; type: protein-complex assay
Summary of the method: (§3)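 Tubulin (1 mg/mL) preincubated with 100 µM compound for 30 min at 30 °C in 0.1 M MES, 1 mM MgCl2, 1 mM EGTA, pH 6.9. Trypsin added at 25 µg/mL (1:40 w/w) for 10 min on ice. Fragments resolved on 15% SDS-PAGE, stained with Coomassie and quantified by densitometry.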

[9] = molecular target: T1, Tubulin alpha (Homo sapiens); test: Induction of microtubule depolymerization in human CL1-0 cells assessed as increase in alpha tubulin soluble form by immunoblot analysis; type: cell-based; summary of the method: as §2
[10] = Toxicity in Balb/c mouse xenografted with human KBtax cells assessed as serum BUN level at 15 mg/kg, ip administered 3 times per week and measured after 21 days (reference value: 17.8 +/-1.1 mg/dl); type: organism-based; conditions: in vivo, 504 h
[11] = Antitumour activity against human KBtax cells xenografted in Balb/c mouse assessed as reduction in tumour size at 15 mg/kg, ip administered 3 times per week and measured after 21 days (reference value: 1109 +/- 128.3 mm3); type: functional
[12] = Toxicity in Balb/c mouse xenografted with human KBtax cells assessed as serum AST level at 15 mg/kg, ip administered 3 times per week and measured after 21 days (reference value: 94.2 +/- 12.5 IU/L); type: organism-based; conditions: in vivo, 504 h
[13] = Toxicity in Balb/c mouse xenografted with human KBtax cells assessed as serum creatinine level at 15 mg/kg, ip administered 3 times per week and measured after 21 days (reference value: 0.22 +/- 0.02 mg/dl); type: organism-based; conditions: in vivo, 504 h
[14] = Cell cycle arrest in human NHFB cells assessed as effect on cell population at sub-G1 phase at 40 to 80 nM after 24 hrs by propidium iodide-staining based flow cytometry; type: ADME; conditions: 0.08 µM
Summary of the method: (§4)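 Cells treated for 24 h, then trypsinized and fixed overnight in ice-cold 70% ethanol. Stained for 30 min with propidium iodide (10 µg/mL) plus RNase (20 µg/mL), and DNA content measured by flow cytometry. Mean ± SD.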

[15] = Toxicity in Balb/c mouse xenografted with human NCI-H1975 cells assessed as effect on body mass at 4 to 8 mg/kg, ip administered 3 times per week for 25 days; type: organism-based; conditions: in vivo, 600 h
Summary of the method: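 H1975 cells (2 × 10^6) injected subcutaneously into right flank of 6-week-old BALB/c nude mice; established tumors treated intraperitoneally with 4 or 8 mg/kg compound in DMSO, or DMSO, three times a week for 25 days (n = 6 per group). Body mass recorded before each injection.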

[16] = Toxicity in Balb/c mouse xenografted with human NCI-H1975 cells assessed as serum creatinine level at 4 mg/kg, ip administered 3 times per week for 25 days (reference value: 0.14 +/- 0.02 mg/dl); type: organism-based; conditions: in vivo, 600 h
Tubulin = test: Binding affinity to tubulin (unknown origin) assessed as dissociation constant by SPR analysis; type: protein-complex assay, Homo sapiens
Summary of the method: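 Biotin-tubulin (50 µg/mL) captured on a streptavidin chip to about 3,000 RU, with remaining sites blocked by biocytin and a free flow cell as reference. Compound injected at different concentrations in HBS-EP+ (pH 7.4) at 25 °C. KD obtained from steady-state fitting.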

[17] = Toxicity in Balb/c mouse xenografted with human NCI-H1975 cells assessed as serum ALT level at 4 mg/kg, ip administered 3 times per week for 25 days (reference value: 36.6 +/- 5.9 IU/L); type: organism-based; conditions: in vivo, 600 h
[18] = Induction of apoptosis in human NHFB cells assessed as PARP cleavage at 40 nM after 24 to 72 hrs by immunoblotting analysis; type: cell-based; conditions: 0.04 µM
[19] = Cell cycle arrest in human NHFB cells assessed as effect on cell population at G2/M phase at 40 to 80 nM after 24 hrs by propidium iodide-staining based flow cytometry; type: ADME; conditions: 0.08 µM; summary of the method: as §4
[20] = Toxicity in Balb/c mouse xenografted with human NCI-H1975 cells assessed as serum BUN level at 8 mg/kg, ip administered 3 times per week for 25 days (reference value: 18.5 +/- 1.6 mg/dl); type: organism-based; conditions: in vivo, 600 h
[21] = Induction of apoptosis in human NHFB cells assessed as cytochrome c release at 40 to 80 nM after 24 hrs by immunoblotting analysis; type: cell-based; conditions: 0.08 µM
[22] = Toxicity in Balb/c mouse xenografted with human NCI-H1975 cells assessed as serum ALT level at 8 mg/kg, ip administered 3 times per week for 25 days (reference value: 36.6 +/- 5.9 IU/L); type: organism-based; conditions: in vivo, 600 h
[23] = Induction of apoptosis in human NHFB cells assessed as cleaved caspase 3 expression at 40 nM after 24 to 72 hrs by immunoblotting analysis; type: cell-based; conditions: 0.04 µM
[24] = Toxicity in Balb/c mouse xenografted with human NCI-H1975 cells assessed as serum creatinine level at 8 mg/kg, ip administered 3 times per week for 25 days (reference value: 0.14 +/- 0.02 mg/dl); type: organism-based; conditions: in vivo, 600 h
[25] = Toxicity in Balb/c mouse xenografted with human NCI-H1975 cells assessed as serum AST level at 4 mg/kg, ip administered 3 times per week for 25 days (reference value: 122 +/- 14.5 IU/L); type: organism-based; conditions: in vivo, 600 h
[26] = Toxicity in Balb/c mouse xenografted with human NCI-H1975 cells assessed as serum AST level at 8 mg/kg, ip administered 3 times per week for 25 days (reference value: 122 +/- 14.5 IU/L); type: organism-based; conditions: in vivo, 600 h
[27] = Toxicity in Balb/c mouse xenografted with human NCI-H1975 cells assessed as serum BUN level at 4 mg/kg, ip administered 3 times per week for 25 days (reference value: 18.5 +/- 1.6 mg/dl); type: organism-based; conditions: in vivo, 600 h
Tubulin (Homo sapiens) [28] = molecular target: T2, Tubulin (Homo sapiens); test: Binding affinity to tubulin (unknown origin) assessed as reduction in alpha-C fragment production at 100 uM after 30 mins by coomassie brilliant blue staining based trypsin proteolysis assay; type: protein-complex assay; summary of the method: as §3
Tubulin (Homo sapiens) [29] = molecular target: T2, Tubulin (Homo sapiens); test: Binding affinity to tubulin (unknown origin) assessed as reduction in alpha-N fragment production at 100 uM after 30 mins by coomassie brilliant blue staining based trypsin proteolysis assay; type: protein-complex assay; summary of the method: as §3
Tubulin (Homo sapiens) [30] = molecular target: T2, Tubulin (Homo sapiens); test: Binding affinity to tubulin (unknown origin) assessed as reduction in Beta-colfragment production at 100 uM after 30 mins by coomassie brilliant blue staining based trypsin proteolysis assay; type: protein-complex assay; summary of the method: as §3

IC50 (NCI-H1975): 44 nM
SMILES: CCOC(=O)c1ccc2[nH]c(-c3cccc(OC)c3)cc(=O)c2c1

SMILES: C/C(=C\c1csc(C)n1)[C@@H]1C[C@@H]2O[C@]2(C)CCC[C@H](C)[C@H](O)[C@@H](C)C(=O)C(C)(C)[C@@H](O)CC(=O)N1 [IXABEPILONE]
IC50 [1]: 150 nM | IC50 [2]: 35 nM | Ratio IC50 [3]: 50 | IC50 (KB): 8 nM | IC50 (CCRF-CEM): 3 nM | Ratio IC50 [4]: 24 | Ratio IC50 [5]: 4.3 | IC50 [6]: 193 nM

IC50 (NCI-H1975): 2200 nM
SMILES: CCOC(=O)c1ccc2[nH]c(-c3ccc(OC)cc3)cc(=O)c2c1

IC50 (NCI-H1975): 48 nM
SMILES: CC(C)OC(=O)c1ccc2[nH]c(-c3ccccc3)cc(=O)c2c1

Activity [7]: Active | tubulin inhibition call (active/not active) (Tubulin (Sus scrofa)): Active | Activity (Tubulin (Homo sapiens) [8]): Active | Activity [9]: Active
SMILES: COC(=O)Nc1nc2cc(C(=O)c3cccs3)ccc2[nH]1

IC50 (NCI-H1975): > 5000 nM
SMILES: O=C(O)c1ccc2[nH]c(-c3ccccc3)cc(=O)c2c1

IC50 (NCI-H1975): 3700 nM
SMILES: CCNC(=O)c1ccc2[nH]c(-c3ccccc3)cc(=O)c2c1

Activity [7]: inactive | tubulin inhibition call (active/not active) (Tubulin (Sus scrofa)): inactive | IC50 (CCRF-CEM): 4 nM | Activity [9]: inactive
SMILES: CC(=O)O[C@H]1C(=O)[C@@]2(C)[C@H]([C@H](OC(=O)c3ccccc3)[C@]3(O)C[C@H](OC(=O)[C@H](O)[C@@H](NC(=O)c4ccccc4)c4ccccc4)C(C)=C1C3(C)C)[C@]1(OC(C)=O)CO[C@@H]1C[C@@H]2O [PACLITAXEL]
IC50 [1]: 857 nM | IC50 [2]: 101 nM | Activity [10]: 19 mg/dL | Activity [11]: 868.7 mm3 | Activity [12]: 102.8 IU/L | Activity [13]: 0.16 mg/dL | IC50 [6]: 708 nM

IC50 (NCI-H1975): 810 nM
SMILES: CCOCc1ccc2[nH]c(-c3ccccc3)cc(=O)c2c1

IC50 (NCI-H1975): 1950 nM
SMILES: CCOC(=O)c1ccc2[nH]c(-c3cccc(O)c3)cc(=O)c2c1

IC50 (NCI-H1975): 207 nM
SMILES: COC(=O)c1ccc2[nH]c(-c3ccccc3)cc(=O)c2c1

Kd (Tubulin): 13800 nM
SMILES: CCOC(=O)c1ccc2[nH]c(-c3ccccc3)cc(=O)c2c1
Activity [14]: Non-Toxic | Activity [15]: Non-Toxic | Activity [16]: 0.26 mg/dL | Activity [17]: 40.8 IU/L | Activity [18]: Non-Toxic | Activity [19]: Non-Toxic | Activity [20]: 20.9 mg/dL | Activity [21]: Non-Toxic | Activity [22]: 54.2 IU/L | Activity [23]: Non-Toxic | Activity [24]: 0.17 mg/dL | Activity [25]: 138.7 IU/L | Activity [26]: 170.8 IU/L | Activity [27]: 23.2 mg/dL

Activity (Tubulin (Homo sapiens) [28]): Active | Activity (Tubulin (Homo sapiens) [29]): Active | Activity (Tubulin (Homo sapiens) [30]): Active | IC50 (KB): 5 nM | tubulin inhibition call (active/not active) (Tubulin (Sus scrofa)): Active | IC50 (CCRF-CEM): 3 nM
SMILES: CC[C@]1(O)C[C@H]2CN(CCc3c([nH]c4ccccc34)[C@@](C(=O)OC)(c3cc4c(cc3OC)N(C=O)[C@H]3[C@@](O)(C(=O)OC)[C@H](OC(C)=O)[C@]5(CC)C=CCN6CC[C@]43[C@@H]65)C2)C1 [VINCRISTINE]
IC50 [1]: 1320 nM | IC50 [2]: 49 nM | Ratio IC50 [3]: 440 | Ratio IC50 [4]: 163 | Ratio IC50 [5]: 9.8 | IC50 [6]: 817 nM

IC50 (NCI-H1975): 4500 nM
SMILES: CCOC(=O)c1ccc2[nH]c(-c3ccc(Br)cc3)cc(=O)c2c1

IC50 (NCI-H1975): 780 nM
SMILES: CCOC(=O)c1ccc2[nH]c(-c3cccc(C(F)(F)F)c3)cc(=O)c2c1

IC50 (NCI-H1975): 2100 nM
SMILES: CCOC(=O)c1ccc2[nH]c(-c3ccc(F)cc3)cc(=O)c2c1

IC50 (NCI-H1975): 475 nM
SMILES: CCOC(=O)c1ccc2[nH]c(-c3ccc(O)cc3)cc(=O)c2c1
